According to PubChem BioAssay AID720543 (The Scripps Research Institute Molecular Screening Center, 2013):
Among all 370,000 compounds or so, about 2,000 (0.54%) were called active.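 Rule for the calls: active = inhibition exceeding the mean over every tested compound plus 3 SD (cut at about 30% in these data); inactive = the rest.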 The list comes from a sample in which actives are over-represented; it also holds similar structures and randomly drawn compounds.

What follows are compounds tested against (Lyso)-N-acylphosphatidylethanolamine lipase (Mus musculus) (UniProt Q8VD66) (assay: mouse ABHD4 hydrolase activity blockers – biochemical, fluorescence polarization, primary screen (AID 720543)). Conditions: purified mABHD4, FP-Rh probe fluorescence polarization; at 8.92 µM; hits give high values.
In short: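 Assay system: mouse ABHD4 enzyme, wild type / Also added: fluorescent activity-based probe FP-Rh / Doses: single nominal dose of 8.92 µM, 0.89% DMSO final / Timing: 45 min compound pre-incubation plus 60 min probe step, 25 °C / Signal: FP readout, ex 525 nm / em 598 nm / Control set: S159A mutant/DMSO as 100%, compound-well median as 0%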

Sequence of (Lyso)-N-acylphosphatidylethanolamine lipase (Mus musculus) (Q8VD66 whole entry, looked up): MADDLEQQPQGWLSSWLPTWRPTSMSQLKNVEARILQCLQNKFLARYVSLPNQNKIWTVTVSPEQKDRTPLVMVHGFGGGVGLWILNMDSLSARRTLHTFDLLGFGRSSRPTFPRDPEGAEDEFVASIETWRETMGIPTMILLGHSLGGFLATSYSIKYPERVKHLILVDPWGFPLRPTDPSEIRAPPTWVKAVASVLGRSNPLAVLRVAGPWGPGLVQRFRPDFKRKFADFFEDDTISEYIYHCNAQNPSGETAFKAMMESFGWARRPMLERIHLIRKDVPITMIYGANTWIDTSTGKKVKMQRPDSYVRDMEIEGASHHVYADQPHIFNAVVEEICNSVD

| SMILES | inhibition |
| --- | --- |
| Cc1cc2nc(-c3ccco3)c(Cc3cccc(F)c3)n2c(C)c1Br | 10.5% (inactive) |
| CN(CCO)c1cccc2c1S(=O)(=O)N(Cc1cn(Cc3ccc(C(F)(F)F)cc3)nn1)Cc1ccccc1O2 | 1.41% (inactive) |
| CCC(=O)Nc1ccc2c(c1)C(=O)N(C)[C@@H]1CC[C@@H](CC(=O)NCCc3ccccc3)O[C@H]1CO2 | -0.19% (inactive) |
| COC(=O)C1=C(C)N(Cc2ccc(C(F)(F)F)cc2)C(=NCc2ccccc2)NC1c1ccccc1C(F)(F)F (centres undefined) | 6.99% (inactive) |
| Cc1cccc(N2CCN(c3ccc(NC(=O)/C=C\C(=O)O)cc3)CC2)c1 | 38.7% (active) |
| NNc1nc2c(Cl)cccc2s1 | 70.2% (active) |
| CCOC(=O)c1csc(NC(=O)C2CCCN(S(=O)(=O)c3ccc(Cl)s3)C2)n1 (centres undefined) | -51.6% (inactive) |
| CCOC(=O)C1Nc2ccc(C(F)(F)F)cc2C2C=CCC12 (centres undefined) | 41.8% (active) |
| COCc1cccc(-c2csc(C(O)c3ccc(F)cc3)n2)c1 (centres undefined) | -6.65% (inactive) |
| OCCNCCOc1ccc(Cl)c(Cl)c1 | 3.5% (inactive) |
| O=C1CCC([N+](=O)[O-])C(c2ccccc2Br)N1 (centres undefined) | -0.46% (inactive) |
| O=C(C(=O)N1CCC(CNC(=O)c2cccnc2Cl)CC1)c1cccs1 | 2.01% (inactive) |
| COCCCN(C(=O)CSCc1ccc(C)cc1)c1c(N)n(Cc2ccccc2)c(=O)[nH]c1=O | 2.08% (inactive) |
| O=C(OCc1ccccc1)N1CCC2CC1c1cc(N3CCN(S(=O)(=O)c4cc(Cl)cc(Cl)c4)CC3)ccc12 (centres undefined) | 2.29% (inactive) |
| NC(=O)COc1ccc(/C=N/NC(=O)C2CCCN2S(=O)(=O)c2ccc(Cl)cc2)cc1 (centres undefined) | -2.8% (inactive) |
| COc1cc(/C(=C/c2ccccc2)c2ccccc2)c2c(c1)oc1ccccc12 | -1.7% (inactive) |
| CC1CN(C2CCCCC2)c2nc3c(c(=O)n(C)c(=O)n3C)n2C1 (centres undefined) | -5.35% (inactive) |
| COC(=O)[C@H](C(C)C)N(CCc1cn(Cc2ccccc2)nn1)S(=O)(=O)c1ccc(F)cc1Br | -6.45% (inactive) |
| O=c1cnnc(Nc2ccccc2)[nH]1 | 4.6% (inactive) |
| O=C(N/N=C/c1cccc([N+](=O)[O-])c1)C1CC(=O)N(c2ccc(Br)cc2)C1 (centres undefined) | -2.95% (inactive) |
| COc1ccc(Cn2ccc3ccc(-c4ccc5ccn(Cc6ccccc6C)c5c4)cc32)cc1 | 7.66% (inactive) |
| C[C@H](C(=O)N(C)c1ccccc1)[C@@H](O)c1ccc(Cl)cc1 | 0.42% (inactive) |
| Clc1ccc(C2=CSC3=Nc4cccc5cccc(c45)N23)cc1 | 38.4% (active) |
| COc1ccc(-n2c(SCC(=O)Nc3ccc4cn[nH]c4c3)nnc2-c2cccnc2)cc1 | 0.5% (inactive) |
